Reference: ChEMBL document CHEMBL4004814, “In Vitro and in Vivo Evaluation of Fully Substituted (5-(3-Ethoxy-3-oxopropynyl)-4-(ethoxycarbonyl)-1,2,3-triazolyl-glycosides as Original Nucleoside Analogues to Circumvent Resistance in Myeloid Malignancies” (J Med Chem, 2017)
Active and inactive are the calls of the source. The calls are words filed in the database; no cut-off is given here.

What was measured:
Format in all cases: functional, cell-based
K562 = assay: Antileukemic activity against human K562 cells after 48 hrs by XTT assay; details: K562, 48 h
Procedure, shortened: (§1)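 XTT read-out of mitochondrial metabolism after 48 h incubation with compound (up to 10 µM in first screen). XTT reagent added to cells, formazan absorbance read at 490 nm. Each assay run in quadruplicate. IC50 derived; standard deviation reported. Resistant K562 line obtained by chronic imatinib exposure for 6 months.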

[1] = Antiproliferative activity against human SKM1-R cells after 48 hrs by XTT assay
[2] = Antiproliferative activity against human SKM1-S cells after 48 hrs by XTT assay; procedure, shortened: as §1
[3] = Antiproliferative activity against human SKM1-S cells after 48 hrs by DAPI-staining-based flow cytometric method
Procedure, shortened: (§2)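 Flow cytometry of DAPI incorporation after 48 h incubation with compound; DL50 derived. SKM1 grown in RPMI with 10% FCS at 37°C, 5% CO2, with penicillin/streptomycin.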

SKM1-S = assay: Induction of apoptosis in human SKM1-S cells assessed as caspase 3 cleavage at 1 uM by Western blot method
SKM1-R = assay: Induction of apoptosis in human SKM1-R cells assessed as caspase 3 cleavage at 10 uM by Western blot method
[4] = Antiproliferative activity against human SKM1-R cells after 48 hrs by DAPI-staining-based flow cytometric method; procedure, shortened: as §2

Compound | IC50 (K562) [nM] | other results
CC(C)(C)OC(=O)C#Cc1c(C(=O)OC(C)(C)C)nnn1[C@@H]1O[C@H](CO)[C@H]2OC(C)(C)O[C@H]21 | 1150 | 
COC(=O)C#Cc1c(C(=O)OC)nnn1[C@@H]1O[C@H](CO)[C@H]2OC(C)(C)O[C@H]21 | 1450 | 
CCOC(=O)C#Cc1c(C(=O)OCC)nnn1[C@@H]1O[C@H](CO)[C@H]2O[C@@](C)(c3ccccc3)O[C@H]21 | 500 | 
COC(=O)c1nnn([C@@H]2O[C@H](CO)[C@H]3OC(C)(C)O[C@H]32)c1I | > 10000 | 
COC(=O)C#Cc1c(C(=O)OC)nnn1[C@@H]1O[C@H](COC(C)=O)[C@H]2OC(C)(C)O[C@H]21 | 150 | 
CCOC(=O)c1nnn([C@@H]2O[C@H](COC(C)=O)[C@@H](OC(C)=O)[C@H]2OC(C)=O)c1-c1cccs1 | > 10000 | 
CCOC(=O)c1nnn([C@@H]2O[C@H](CO)[C@H]3OC(C)(C)O[C@H]32)c1C#Cc1ccc(F)cc1 | > 10000 | 
CCOC(=O)C#Cc1c(C(=O)OCC)nnn1[C@@H]1O[C@H](COC(C)=O)[C@@H](OC(C)=O)[C@H]1OC(C)=O | 700 | 
CC(=O)OC[C@H]1O[C@@H](n2nnc(C(=O)OC(C)(C)C)c2C#CC(=O)OC(C)(C)C)[C@H](OC(C)=O)[C@@H]1OC(C)=O | 2500 | 
CCOC(=O)c1nnn([C@@H]2O[C@H](COC(C)=O)[C@@H](OC(C)=O)[C@H]2OC(C)=O)c1I | > 10000 | 
CCOC(=O)C#Cc1c(C(=O)OCC)nnn1[C@@H]1O[C@H](COC)[C@@H](OC)[C@H]1OC | 800 | 
CCOC(=O)C#Cc1c(C(=O)OCC)nnn1[C@H]1O[C@@H](COC(C)=O)[C@H](OC(C)=O)[C@@H]1OC(C)=O | 200 | 
CCOC(=O)C#Cc1c(C(=O)OCC)nnn1[C@@H]1O[C@H](COC(C)=O)[C@H]2OC(C)(C)O[C@H]21 | 500 | 
CCOC(=O)C#Cc1c(C(=O)OCC)nnn1[C@@H]1O[C@H](COC(C)=O)[C@H](OC(C)=O)[C@H]1OC(C)=O | 200 | 
CCOC(=O)c1nnn([C@@H]2O[C@H](COC(C)=O)[C@@H](OC(C)=O)[C@H]2OC(C)=O)c1C(=O)c1ccco1 | > 10000 | 
CCCC1(CCC)O[C@@H]2[C@H](O1)[C@@H](CO)O[C@H]2n1nnc(C(=O)OCC)c1C#CC(=O)OCC | 150 | 
NC(=O)c1ncn([C@@H]2O[C@H](CO)[C@@H](O)[C@H]2O)c1N [ACADESINE] | 800000 | 
CCOC(=O)c1nnn([C@@H]2O[C@H](COC(C)=O)[C@@H](OC(C)=O)[C@H]2OC(C)=O)c1C(=O)c1ccc(C)cc1 | > 10000 | 
CCOC(=O)c1nnn([C@@H]2O[C@H](COC(C)=O)[C@@H](OC(C)=O)[C@H]2OC(C)=O)c1C(=O)c1cccs1 | > 10000 | 
CCOC(=O)C#Cc1c(C(=O)OCC)nnn1[C@@H]1O[C@H](COC)[C@H]2OC(C)(C)O[C@H]21 | 550 | 
CCOC(=O)c1nnn([C@@H]2O[C@H](CO)[C@H]3OC(C)(C)O[C@H]32)c1I | > 10000 | 
Nc1ncn([C@@H]2O[C@H](CO)[C@@H](O)[C@H]2O)c(=O)n1 [AZACITIDINE] |  | IC50 [1]: > 10 µM; IC50 [2]: 500 nM; EC50 [3]: 510 nM; Activity (SKM1-S): Active; Activity (SKM1-R): inactive; EC50 [4]: > 10 µM
CCOC(=O)C#Cc1c(C(=O)OCC)nnn1[C@H]1C[C@H](OC(C)=O)[C@@H](COC(C)=O)O1 | 200 | 
CCCCCCCC#Cc1c(C(=O)OCC)nnn1[C@@H]1O[C@H](CO)[C@H]2OC(C)(C)O[C@H]21 | > 10000 | 
